Measurements reported in ChEMBL document CHEMBL1781979, “The discovery of novel calcium sensing receptor negative allosteric modulators” (Bioorg Med Chem Lett, 2009).
pIC50: −log10 of the molar value. Activity calls are given as the source filed them. The rule behind the calls is not given here.

Legend:
[1] = target: T1, Extracellular calcium-sensing receptor (Homo sapiens, UniProt P41180); assay: Negative allosteric modulator activity at human recombinant calcium sensing receptor expressed in HEK cells; assay type: functional, cell-based, HEK293
T1 sequence (P41180 whole entry): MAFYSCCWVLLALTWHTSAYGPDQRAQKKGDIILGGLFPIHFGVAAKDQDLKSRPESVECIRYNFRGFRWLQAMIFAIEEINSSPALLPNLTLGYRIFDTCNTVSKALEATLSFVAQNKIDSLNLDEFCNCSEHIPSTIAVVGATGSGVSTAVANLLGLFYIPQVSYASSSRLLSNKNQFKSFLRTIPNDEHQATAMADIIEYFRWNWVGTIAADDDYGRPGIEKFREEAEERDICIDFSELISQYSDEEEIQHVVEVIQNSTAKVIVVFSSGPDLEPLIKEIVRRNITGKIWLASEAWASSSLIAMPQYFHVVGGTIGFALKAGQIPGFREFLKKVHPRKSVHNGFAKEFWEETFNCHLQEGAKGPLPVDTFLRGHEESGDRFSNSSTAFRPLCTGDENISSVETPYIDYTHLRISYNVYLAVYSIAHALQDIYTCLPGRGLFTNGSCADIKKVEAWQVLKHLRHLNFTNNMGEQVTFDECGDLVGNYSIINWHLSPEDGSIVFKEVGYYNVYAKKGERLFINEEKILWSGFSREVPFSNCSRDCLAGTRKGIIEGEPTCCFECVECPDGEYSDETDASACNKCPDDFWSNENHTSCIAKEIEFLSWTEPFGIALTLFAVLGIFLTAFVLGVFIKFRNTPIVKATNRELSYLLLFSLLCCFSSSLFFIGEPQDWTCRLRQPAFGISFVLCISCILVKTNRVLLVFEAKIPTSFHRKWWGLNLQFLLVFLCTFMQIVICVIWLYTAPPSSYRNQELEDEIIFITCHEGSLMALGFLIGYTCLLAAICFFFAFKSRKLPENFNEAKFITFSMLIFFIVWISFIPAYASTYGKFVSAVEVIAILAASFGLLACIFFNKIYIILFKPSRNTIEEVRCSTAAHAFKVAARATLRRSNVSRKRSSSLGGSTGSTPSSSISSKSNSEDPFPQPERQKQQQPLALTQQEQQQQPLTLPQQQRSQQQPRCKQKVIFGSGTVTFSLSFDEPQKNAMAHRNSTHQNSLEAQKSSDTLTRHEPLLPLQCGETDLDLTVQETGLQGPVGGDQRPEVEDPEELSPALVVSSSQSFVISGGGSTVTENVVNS
In short: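 Human recombinant CaSR expressed in HEK cells; potency from n = 3 determinations.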

[2] = Intrinsic clearance in human liver microsomes assessed per mg of protein; assay type: ADME, Microsome
In short: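 Stability in human liver microsomes reported as intrinsic clearance, µL/min/mg microsomal protein.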

[3] = Intrinsic clearance in rat liver microsomes assessed per mg of protein; assay type: ADME, Microsome
In short: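 Rat liver microsomes; stability expressed as intrinsic clearance in µL/min/mg of microsomal protein.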

Rattus norvegicus [4] = assay: Increase in PTH (1-84) release response in Sprague-Dawley rat at 10 mg/kg, po by PTH ELISA; assay type: functional, organism-based; set-up: dose 10 mg/kg
[5] = Cmax in Sprague-Dawley rat at 10 mg/kg, po; assay type: ADME, organism-based; set-up: dose 10 mg/kg, route oral; conditions: in vivo
In short: (§1)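 Oral dosing at 10 mg/kg to rats; total plasma Cmax and oral bioavailability determined from plasma exposure, alongside the 1 mg/kg iv leg.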

[6] = Oral bioavailability in Sprague-Dawley rat at 10 mg/kg; assay type: ADME, organism-based; conditions: in vivo; in short: as §1
hERG (KCNH2) = hERG (KCNH2) (Homo sapiens, UniProt Q12809); assay: Inhibition of human ERG at 10 uM by whole cell voltage clamp technique
[7] = Lipophilicity, log D of the compound; assay type: physicochemical; conditions: octanol/water
[8] = Inhibition of cytochrome P450; assay type: ADME
Rattus norvegicus [9] = assay: Toxicity in Sprague-Dawley rat assessed as incidence of adverse effect at 500 mg/kg in 4 day drug toleration study; assay type: organism-based; set-up: dose 500 mg/kg; conditions: in vivo, 96 h
In short: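 Rats given 500 mg/kg over a 4 day toleration study, monitored for adverse effects.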

[10] = Volume of distribution in Sprague-Dawley rat at 1 mg/kg, iv; assay type: ADME, organism-based; set-up: dose 1 mg/kg, route intravenous; conditions: in vivo
In short: (§2)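 Intravenous dosing at 1 mg/kg to rats; volume of distribution, plasma clearance (mL/min/kg) and half-life derived from the iv plasma profile.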

[11] = Clearance in Sprague-Dawley rat at 1 mg/kg, iv; assay type: ADME, organism-based; set-up: dose 1 mg/kg, route intravenous; conditions: in vivo; in short: as §2
[12] = Half life in Sprague-Dawley rat at 1 mg/kg, iv; assay type: ADME, organism-based; set-up: dose 1 mg/kg, route intravenous; conditions: in vivo; in short: as §2
[13] = Oral bioavailability in Sprague-Dawley rat; assay type: ADME, organism-based; conditions: in vivo
Rattus norvegicus [14] = assay: Clearance in Sprague-Dawley rat at 1 mg/kg, iv; conditions: in vivo
[15] = target: Extracellular calcium-sensing receptor (Homo sapiens) (UniProt P41180); assay: Negative allosteric modulator activity at human calcium sensing receptor expressed in HEK cells

Chain of hERG (KCNH2) (Q12809 whole entry): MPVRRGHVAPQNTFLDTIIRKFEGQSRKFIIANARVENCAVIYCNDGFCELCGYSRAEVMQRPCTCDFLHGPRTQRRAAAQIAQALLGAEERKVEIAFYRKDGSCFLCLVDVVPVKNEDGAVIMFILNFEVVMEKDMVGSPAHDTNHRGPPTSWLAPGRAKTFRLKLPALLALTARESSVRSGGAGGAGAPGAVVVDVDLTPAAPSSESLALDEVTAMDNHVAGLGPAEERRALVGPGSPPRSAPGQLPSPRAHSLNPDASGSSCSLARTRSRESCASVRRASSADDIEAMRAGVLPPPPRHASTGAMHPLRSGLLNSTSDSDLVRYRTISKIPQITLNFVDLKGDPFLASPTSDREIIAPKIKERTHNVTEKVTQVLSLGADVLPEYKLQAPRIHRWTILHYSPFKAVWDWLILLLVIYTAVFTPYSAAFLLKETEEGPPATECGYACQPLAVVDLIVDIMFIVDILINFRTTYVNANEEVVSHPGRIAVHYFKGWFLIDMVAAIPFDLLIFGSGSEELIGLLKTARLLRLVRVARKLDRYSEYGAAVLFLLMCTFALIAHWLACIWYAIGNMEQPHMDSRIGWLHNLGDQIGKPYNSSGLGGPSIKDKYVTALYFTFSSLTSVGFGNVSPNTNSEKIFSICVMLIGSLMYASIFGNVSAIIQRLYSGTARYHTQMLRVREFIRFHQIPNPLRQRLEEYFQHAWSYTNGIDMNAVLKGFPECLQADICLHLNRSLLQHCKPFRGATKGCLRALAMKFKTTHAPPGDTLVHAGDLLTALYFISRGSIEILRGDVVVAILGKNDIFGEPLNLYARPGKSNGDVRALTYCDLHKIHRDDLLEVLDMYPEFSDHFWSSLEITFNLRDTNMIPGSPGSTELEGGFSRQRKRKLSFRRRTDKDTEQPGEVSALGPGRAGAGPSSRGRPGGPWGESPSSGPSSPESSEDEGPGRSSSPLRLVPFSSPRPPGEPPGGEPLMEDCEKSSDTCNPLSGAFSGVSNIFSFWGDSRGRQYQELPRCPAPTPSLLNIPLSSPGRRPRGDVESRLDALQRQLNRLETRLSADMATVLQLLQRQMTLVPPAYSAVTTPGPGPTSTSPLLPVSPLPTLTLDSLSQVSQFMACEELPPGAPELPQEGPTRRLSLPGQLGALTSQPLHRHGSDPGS

pIC50 [1]	microsomal CLint [2]	microsomal CLint [3]	logD [7]	Compound	further results
6.52	20 µL/min/mg	–	–	Cc1ccc(CC(C)(C)NC[C@@H](O)COc2cc(C3CC4CC3C3C(C(=O)O)C43)ccc2F)cc1F (mixture of isomers)	–
5.46	23 µL/min/mg	38 µL/min/mg	–	C[C@@H](OC[C@H](O)CNC(C)(C)CC1Cc2ccccc2C1)c1ccccc1C1CC2CC1C1C(C(=O)O)C21 (mixture of isomers)	–
5.46	23 µL/min/mg	38 µL/min/mg	–	Cc1ccc(CC(C)(C)NC[C@@H](O)COc2cccc(C3CC4CC3C3C(C(=O)O)C43)c2)cc1F (mixture of isomers)	–
7.60	35 µL/min/mg	45 µL/min/mg	2.4	Cc1ccc(CC(C)(C)NC[C@@H](O)CO[C@H](C)c2ccccc2C2CC3CC2C2C(C(=O)O)C32)cc1F (mixture of isomers)	Activity (Rattus norvegicus [4]): Active; Cmax [5]: 1 µM; bioavailability [6]: > 60%; inhibition at 10 µM (hERG (KCNH2)): < 10%; inhibition (INH) [8]: Not Active; Activity (Rattus norvegicus [9]): Non-toxic
7.25	19 µL/min/mg	35 µL/min/mg	2.6	CC(C)(CC1Cc2ccccc2C1)NC[C@@H](O)COc1cc(C2CC3CC2C2C(C(=O)O)C32)cc(F)c1F (mixture of isomers)	–
6.46	9 µL/min/mg	< 10 µL/min/mg	–	CC(C)(CN1Cc2ccccc2C1=O)NC[C@@H](O)COc1cc(C2CC3CC2C2C(C(=O)O)C32)ccc1C#N (mixture of isomers)	–
7.74	33 µL/min/mg	–	2.6	Cc1ccc(CC(C)(C)NC[C@@H](O)CO[C@H](C)c2ccccc2C2CC3CC2C2C(C(=O)O)C32)cc1Cl (mixture of isomers)	–
8.22	17 µL/min/mg	25 µL/min/mg	2	CC(C)(CC1Cc2ccccc2C1)NC[C@@H](O)COc1cc(C2CC3CC2C2C(C(=O)O)C32)ccc1C#N (mixture of isomers)	Vd [10]: 5 L/kg; clearance [11]: 4.2 L/h/kg; half-life [12]: 1.5 h; bioavailability [13]: < 10%; CL (Rattus norvegicus [14]): 4.98 L/h/kg
6.05	15 µL/min/mg	50 µL/min/mg	–	CC(C)(CC1Cc2ccccc2C1)NC[C@@H](O)COc1cccc(C2CC3CC2C2C(C(=O)O)C32)c1 (mixture of isomers)	–
7.64	15 µL/min/mg	27 µL/min/mg	2.3	Cc1ccc(CC(C)(C)NC[C@@H](O)COc2cc(C3CC4CC3C3C(C(=O)O)C43)ccc2C#N)cc1F (mixture of isomers)	Vd [10]: 5 L/kg; clearance [11]: 4.2 L/h/kg; half-life [12]: 1.5 h; bioavailability [13]: < 10%; CL (Rattus norvegicus [14]): 4.98 L/h/kg
6.84	< 8 µL/min/mg	90 µL/min/mg	1.5	CC(C)(CC1Cc2ccccc2C1)NC[C@@H](O)COc1cc(CCC(=O)O)cc(F)c1F [RONACALERET]	Activity (Rattus norvegicus [4]): inactive; Cmax [5]: 0.3 µM; bioavailability [6]: 12%; inhibition at 10 µM (hERG (KCNH2)): < 10%; pIC50 [15]: 6.49
7.30	16 µL/min/mg	14 µL/min/mg	2.8	C[C@@H](OC[C@H](O)CNC(C)(C)Cc1ccc(Cl)cc1F)c1ccccc1C1CC2CC1C1C(C(=O)O)C21 (mixture of isomers)	–
7.64	157 µL/min/mg	> 100 µL/min/mg	–	CC(C)(Cc1ccc2ccccc2c1)NC[C@@H](O)COc1cccc(Cl)c1C#N	–
